Screening results deposited in PubChem by several laboratories.
PKA-R1A activ = activators of PKA-R1A holoenzyme, primary screen, biochemical, fluorescence polarization, Cy5-IP20, bovine R1A, mouse PKAc. cAMP-dependent protein kinase type I-alpha regulatory subunit (Bos taurus) + …. PKA-R1A dissociation; scaled: DMSO 0%, 113 µM cGMP 100%. activation, % at 11.4 µM. 340,000 tested, 0.083% active;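 active = percent activation above the mean of all tested compounds plus 3 SD, cut at about 19% in these data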;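 note: higher means more PKAc released from R1A so a rise in polarization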
dFosB activator = activators of delta FosB homodimer, primary screen, biochemical, fluorescence polarization, TAMRA-CDK5 oligo, single point; Protein FosB (Mus musculus), P13346; activation, % at 25 µM; purified delta FosB; percent of positive-control signal above neutral wells; 340,000 tested, 0.99% active; AID 493131, 2011;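 active = mean activation above about 17%, with every replicate also reaching it, limit read from the data, passing the limit was not always enough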
Target sequence (P13346 whole entry, looked up): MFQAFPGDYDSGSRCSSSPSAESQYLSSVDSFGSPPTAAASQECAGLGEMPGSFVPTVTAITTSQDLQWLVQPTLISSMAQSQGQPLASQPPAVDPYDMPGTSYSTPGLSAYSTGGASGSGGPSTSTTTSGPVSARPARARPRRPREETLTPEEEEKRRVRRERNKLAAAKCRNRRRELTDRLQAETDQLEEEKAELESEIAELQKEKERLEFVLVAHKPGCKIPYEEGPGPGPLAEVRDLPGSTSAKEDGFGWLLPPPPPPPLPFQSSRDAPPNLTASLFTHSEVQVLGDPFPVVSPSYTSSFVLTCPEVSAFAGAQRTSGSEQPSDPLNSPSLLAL
CAL PDZ FP-1 = untagged CAL PDZ binding inhibitors, primary screen, biochemical, fluorescence polarization, HTS. purified CAL PDZ, TMR-peptide fluorescence polarization, 1 h. inhibition, % at 24.9 µM. 300,000 tested, 0.92% active;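 active = mean inhibition of at least 30% with at least half of replicates also reaching 30%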
NTR1 agonist = agonists of human NTR1, primary screen, imaging, U2OS cells, beta-arrestin-GFP, high content; activation, % at 20 µM; NTR1-U2OS beta-arrestin-GFP spot imaging, agonist mode; 330,000 tested, 0.17% active; Neurotensin receptor type 1 (Homo sapiens), P30989;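 active = activation at or above 40% of the spot to cytoplasm intensity ratio, with at least 20 cells analyzed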
CAL PDZ FP-2 = CAL PDZ peptide-binding inhibitors, primary screen, biochemical, fluorescence polarization, Cer-tagged CAL PDZ, HTS; Golgi-associated PDZ and coiled-coil motif-containing protein (Homo sapiens), Q9HD26; purified CAL PDZ, TMR-peptide fluorescence polarization, 1 h; inhibition, % at 20 µM; 330,000 tested, 0.02% active; AID 504414, 2011;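 active = highest replicate inhibition of at least 40%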
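System: tagged CAL PDZ domain. Schedule: 1 h room-temperature incubation prior to read. Signal: fluorescence polarization (mP). Measure: percent inhibition from loss of millipolarization.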
PKA-R2B activ = activators of PKA-R2B holoenzyme, primary screen, biochemical, fluorescence polarization, Cy5-IP20, human; PKA-R2B holoenzyme dissociation; R2B truncated from residue 108, S112A mutant; 0% DMSO only, 100% 113 µM cGMP; AID 504700, 2011; cAMP-dependent protein kinase catalytic subunit beta (Homo sapiens) + cAMP-dependent …; activation, % at 11.4 µM; 340,000 tested, 0.079% active;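 active = activation above a cutoff set at the mean over all compounds plus 3 SD, cut at about 18% in these data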;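 note: higher means more holoenzyme dissociation and a rise in polarization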
Large screens that a line does not name were inactive. Hits are enriched below; roughly 2% of the tested compounds scored in any of these assays.

COc1ccccc1/C=C\C(=O)NCC(=O)N/N=C/c1cccc(OC)c1O	dFosB activator 29.7
C#CCCOC(=O)N1C2=NC(C(=O)OC)=C(C(=O)OC)[C@@H]3N(Cc4ccccc4)c4ccccc4[C@]23C[C@H]1C(=O)OC	none
CC(C)(C)NC(=S)NCC1CC1	none
CN1C(C)(C)CC(=NOC(=O)c2ccccc2)CC1(C)C	CAL PDZ FP-1 62
CN1C[C@@H]2[C@@H]3C(=O)N(C)C(=O)[C@@H]3[C@](C)(C1=O)N2C(=O)c1ccccc1	none (no result: NTR1 agonist)
CC(C)CC(=O)c1c[nH]c(C(=O)N2CCN(Cc3ccccc3)CC2)c1	CAL PDZ FP-1 80.1
CCCc1cc(C(=O)N2CCC(n3nccc3NC(=O)c3ccc(OC)cc3)CC2)no1	none
Cc1noc(C)c1NC(=O)N(C)C[C@H]1Oc2ccc(NC(=O)Nc3ccccc3)cc2C(=O)N([C@H](C)CO)C[C@@H]1C	none
CC(=O)CSc1nc2nccnc2[nH]1	none (no result: dFosB activator, CAL PDZ FP-1, NTR1 agonist, CAL PDZ FP-2)
COc1cc(/C=N/n2c(-c3cc(C)[nH]n3)n[nH]c2=S)ccc1O	none
Cc1ccc(OCCC(=O)N(CC(=O)Nc2ccccc2C(F)(F)F)Cc2ccco2)cc1	CAL PDZ FP-1 40
Cc1c(NS(=O)(=O)c2cc(C(=O)NCc3cccnc3)ccc2Cl)c(=O)n(-c2ccccc2)n1C	CAL PDZ FP-1 82.2
CCOC(=O)c1cc([N+](=O)[O-])sc1NC(=O)CC	none
CCSc1nsc(NC(=O)Nc2ccc(F)cc2F)n1	dFosB activator 23
COc1ccccc1-c1oc2ccccc2c1C#CC1(O)CCCCC1	none
CCOC(=O)c1ccc(NC(=O)c2nc[nH]c2C(=O)N[C@@H](CC(C)C)C(=O)OC(C)(C)C)cc1	none
C=C(CN(C)C)C(=O)c1ccc(OC2OC(COC(C)=O)C(OC(C)=O)C(OC(C)=O)C2OC(C)=O)cc1 (centres undefined)	dFosB activator 21 (no result: NTR1 agonist)
Cc1ccc(CSC2=NCCN2S(=O)(=O)c2ccc(F)cc2)cc1	none
Cc1ccc(C(=O)N[C@H](C(=O)OCc2nnc(-c3ccccc3)o2)C(C)C)cc1	CAL PDZ FP-1 49.9
CC1CCN(CCCn2c(=S)[nH]c3c(sc4ccccc43)c2=O)CC1	CAL PDZ FP-1 50.5
CCCCCCCCCCOC(=O)Cn1c(COc2ccccc2C)[n+](C)c2ccccc21	dFosB activator 37
C=CCNCCCOc1ccc(C(C)(C)c2ccccc2)cc1	none
Cc1ccc2c(c1)-n1c(nc3cc(F)ccc3c1=O)C(Cc1ccc(O)cc1)NC2=O (centres undefined)	none (no result: PKA-R1A activ, dFosB activator, CAL PDZ FP-1, CAL PDZ FP-2, PKA-R2B activ)
O=S(=O)(c1ccccc1)N1N=C(c2ccccc2)CC1c1ccccc1 (centres undefined)	CAL PDZ FP-1 45
O=C(Nc1ccc(Nc2ccccc2)cc1)c1cc([N+](=O)[O-])ccc1Cl	CAL PDZ FP-1 46
CCOCCc1nnc(NC(=O)CS(=O)(=O)c2ccc(C)cc2)s1	CAL PDZ FP-1 93
CCOC(=O)C1=C(O)/C(=C\c2ccc(O)c(OCC)c2)N=C1C	CAL PDZ FP-1 62.7
CSc1nc2sc3c(c2c(=O)n1C)CCC3	CAL PDZ FP-1 71.5
CCN(CC)C(=O)Cn1c(=O)n(CCCCCC(=O)Nc2ccccc2)c(=O)c2sccc21	none
CC(=O)Nc1ccc(S(=O)(=O)NC2=NCN(c3ccc([N+](=O)[O-])cc3)CN2)cc1	dFosB activator 23.9 (no result: CAL PDZ FP-1)
Oc1ccc(/C=N/Nc2ccnc3cc(Cl)ccc23)cc1O	dFosB activator 109
Cc1ccnc(NC(=O)c2cccc(NC(=O)c3ccc(Cl)cc3)c2)c1	none (no result: NTR1 agonist)
CC(O)c1cccc(-c2ccc(CN3C[C@]4(CO)O[C@@H](CO)C[C@@H]4S3(=O)=O)cc2)c1 (some centres undefined)	CAL PDZ FP-1 42
C=C(C)Cn1c(Sc2nc3ccccc3[nH]2)nc2c1c(=O)[nH]c(=O)n2C	CAL PDZ FP-1 35
O=C1CN(C(=O)COc2ccc(F)cc2Br)c2ccccc2N1	CAL PDZ FP-1 67
COc1cc(-c2cc(C(=O)Nc3nc4ccccc4s3)c3ccccc3n2)cc(OC)c1OC	dFosB activator inconclusive, CAL PDZ FP-1 87.0
CCc1ccccc1OCC(=O)Nc1ccc(F)c(S(=O)(=O)N2CCOCC2)c1	CAL PDZ FP-1 30.8
O=C(N/N=C/c1ccncc1)c1ccc(COc2cccc3cccnc23)cc1	none
CCN1CCN(C(=O)c2cc(=O)c3cc(C)ccc3o2)CC1	CAL PDZ FP-1 44.2
CN(C)c1ccc(NC(=O)Nc2ccc3c(c2)nnn3C)cc1	CAL PDZ FP-1 43
COc1cccc(/C=N/NC(=O)CNC(=O)COc2cccc(C)c2)c1O	none
COc1cc(-c2cc(C(=O)Nc3ccc(C)c(S(=O)(=O)N4CCOCC4)c3)c3ccccc3n2)cc(OC)c1OC	dFosB activator 33.4
CCN(CC)C(=O)C1=C(C)N(Cc2ccc(OC)cc2)C(=O)C(CC(=O)NCc2cccc3ccccc23)C1 (centres undefined)	none (no result: dFosB activator, CAL PDZ FP-1, NTR1 agonist, CAL PDZ FP-2)
Cc1[nH]nc2c(=S)[nH]c(=O)[nH]c12	none (no result: dFosB activator, CAL PDZ FP-1, NTR1 agonist, CAL PDZ FP-2)
CCN(C(=O)COC(=O)CCC(=O)c1cccs1)c1ccccc1	none
CCCNC(=O)C1(CC2CC(c3ccccc3)=NO2)CCN(C(=O)c2cc(OCC)c(OCC)c(OCC)c2)CC1 (centres undefined)	none
CC1=NNC(=O)/C1=C\c1cn(-c2ccccc2)nc1-c1ccc(F)cc1	none (no result: NTR1 agonist)
O=C(Nc1cccc(NC(=O)c2cccc(Cl)c2)c1)c1cccnc1	CAL PDZ FP-1 35
OC1(C#CCCN2CCCCC2)c2ccccc2-c2ccccc21	CAL PDZ FP-1 50.4
C/C(=N\NC(=O)c1ccc(Cl)cc1)c1cccs1	none (no result: NTR1 agonist)
O=C(O)c1[nH]c2ccccc2c1C(c1ccccc1)c1c(C(=O)O)[nH]c2ccccc12	CAL PDZ FP-1 56, CAL PDZ FP-2 45
O=C(NCCC(=O)N1CCN(c2ccccn2)CC1)c1ccc(Cl)cc1	none
O=C(CCN1C(=O)C2CC=CCC2C1=O)Nc1cc(C(F)(F)F)ccc1N1CCCC1 (centres undefined)	none
C=C(C)C(=O)Nc1cccnc1Oc1ccc(F)cc1	CAL PDZ FP-1 111.5
COc1cc(-c2nc(-c3ccc(NC(=O)c4ccc(Br)o4)cc3)no2)cc(OC)c1OC	dFosB activator 49.1
CNC(=O)c1ccc(NC(=O)CC2SC(N3CCCC3)=NC2=O)cc1 (centres undefined)	none (no result: CAL PDZ FP-1)
CC(C)(C)N(Cc1ccccc1)C(=O)c1cccs1	none
